Eight molecules from ChEMBL document CHEMBL4706754, “Trisubstituted Pyrrolinones as Small-Molecule Inhibitors Disrupting the Protein-RNA Interaction of LIN28 and Let-7” (ACS Med Chem Lett, 2021) can be followed below.

The structures appear in SMILES notation. Calls of active or inactive are those of the source. The calls are words filed in the database; no cut-off is given here. Bounds are passed on as bounds.

Experiment [1] can be described thus: Inhibition of human His-tagged LIN28A (16 to 187 residues) interaction with FAM-labelled preE-let-7f-1 miRNA (unknown origin) pretreated with protein for 30 mins followed by miRNA addition and measured after 15 mins by fluorescence polarization assay. The essentials:
(§1)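 LIN28A (residues 16–187) purified by nickel affinity chromatography; tested both His-tagged and with tag removed by TEV protease. Protein titrated into FAM-labeled preE-let-7f-1, FP read alongside total fluorescence. Unlabeled preE-let-7f-1 as positive control. Dose–response over eight concentrations, top 60 μM or 30 μM, in quadruplicate; some IC50s extrapolated from the observed curves.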

A short description of experiment [2]: Inhibition of human His-tagged LIN28A (16 to 187 residues) interaction with mouse preE-let-7f-Cy3 miRNA pretreated with protein for 2 hrs followed by incubation with miRNA and measured after 15 mins by EMSA method. The conditions noted are these: time 135.0 min. On the technique in general: Mobility shift assays separate free from complexed probe on a gel.
Experiment [3] has as its target T1, Protein lin-28 homolog A (Homo sapiens) (UniProt Q9H9Z2).
T1 sequence (whole entry): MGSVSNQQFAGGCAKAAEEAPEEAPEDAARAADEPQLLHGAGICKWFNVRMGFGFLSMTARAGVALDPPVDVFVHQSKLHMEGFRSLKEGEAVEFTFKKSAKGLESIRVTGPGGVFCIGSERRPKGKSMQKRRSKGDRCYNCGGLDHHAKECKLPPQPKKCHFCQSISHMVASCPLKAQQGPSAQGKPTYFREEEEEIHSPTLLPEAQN
As to the kind of experiment: Inhibition of LIN28A cold shock domain (16 to 126 residues) (unknown origin) assessed as increase in thermal stability measured after 45 mins by differential scanning fluorimetry. The following applies: dose 0.78-100 µM. A general note: Differential scanning fluorimetry follows unfolding on heating by fluorescence.

Experiment [4] has as its system JAR. As to the kind of experiment: Inhibition of LIN28/let-7 miRNA interaction in human JAR cells assessed as increase in cellular let-7a mature miRNA level at 5 to 20 uM measured after 24 hrs by RT-qPCR analysis. The conditions noted are these: dose 5-20 µM. The format is cell-based.
Experiment [5] deals with JAR. As to the kind of experiment: Inhibition of LIN28/let-7 miRNA interaction in human JAR cells assessed as increase in cellular let-7g mature miRNA level at 5 to 20 uM measured after 24 hrs by RT-qPCR analysis. The format is cell-based. The following applies: dose 5-20 µM. In general terms: Quantitative PCR measures a nucleic acid by following its amplification.
The nature of experiment [6]: Stabilization of interaction of GST-fused C-terminal region of PMA2 YDI (unknown origin)/eGFP-fused tobacco 14-3-3 expressed in Escherichia coli incubated for 2 hrs by fluorescence based analysis relative to PPI-1.
Experiment [7] can be described thus: Stabilization of interaction of GST-fused C-terminal region of PMA2 YDI (unknown origin)/eGFP-fused tobacco 14-3-3 expressed in Escherichia coli incubated for 2 hrs by fluorescence based analysis.
Experiment [8] is described as follows: Inhibition of human His-tagged LIN28A(16 to 187 residues) interaction with mouse preE-let-7f-Cy3 miRNA at 2.5 to 75 uM pretreated with protein for 2 hrs followed by incubation with miRNA and measured after 15 mins by EMSA method relative to control. The conditions noted are these: dose 2.5-75 µM, time 135.0 min.
Experiment [9] in a line: Inhibition of LIN28 (unknown origin) expressed in Escherichia coli BL21 (DE3) Rosetta interaction with FAM-labelled preE-let-7 miRNA (unknown origin) by fluorescence polarization assay. Set-up: species or system Homo sapiens. The essentials:
as §1

On to `COc1ccc(C(=O)C2=C(O)C(=O)N(c3ccc(O)c(C(=O)O)c3)C2c2ccc(C(=O)O)cc2)cc1` (configuration not stated), for which the IC50 in [1] turned out to be 30 µM. On to `O=C(C1=C(O)C(=O)N(c2ccc(O)c(C(=O)O)c2)C1c1ccc(-c2nccs2)cc1)c1ccc(Br)cc1` (configuration not stated), for which the inhibition entry in experiment [2] was “Dose-dependent effect”. Also, the Activity result in experiment [3] was “Dose-dependent effect”; in experiment [6], < 30%. The inhibition result in the experiment with JAR [4] and with JAR [5] was “Active” throughout. For the molecule `O=C(O)c1ccc(C2C(C(=O)c3ccccc3)=C(O)C(=O)N2c2ccc(O)c(C(=O)O)c2)cc1` (configuration not stated), the Activity in experiment [6] was < 30%.

`O=C(C1=C(O)C(=O)N(c2ccc(O)c(C(=O)O)c2)C1c1ccc([N+](=O)[O-])cc1)c1ccccc1` (configuration not stated) displayed an EC50 in experiment [7] of 100 µM. Consider `O=C(O)c1cccc(N2C(=O)C(O)=C(C(=O)c3ccc(Br)cc3)C2c2ccc(-c3nccs3)cc2)c1` (configuration not stated), for which the inhibition entry in experiment [8] is “inactive”. Consider `O=C(O)c1cccc(N2C(=O)C(O)=C(C(=O)c3ccccc3)C2c2ccc(-c3nccs3)cc2)c1` (configuration not stated), for which the 50% inhibitory concentration (IC50) in experiment [1] was 30 µM.

Consider `O=C(O)c1ccc(C2C(C(=O)c3ccc(Br)cc3)=C(O)C(=O)N2c2ccc(O)c(C(=O)O)c2)cc1` (configuration not stated), for which the IC50 in experiment [1] came out at 30 µM.

On to `CCOc1cccc2c1N[C@@H](c1ccc(C(=O)O)cc1)[C@H]1CC=C[C@@H]21`, for which, in [9], it took 7 µM to reach half-maximal inhibition (IC50).

The IC50 is the midpoint of a concentration-inhibition curve. One may read the EC50 as the midpoint of the concentration-response curve. Low readings indicate higher potency in that assay, high ones lower potency in that assay.
